Experimental findings from ChEMBL document CHEMBL1221323, “Iodination of verapamil for a stronger induction of death, through GSH efflux, of cancer cells overexpressing MRP1” (Bioorg Med Chem, 2010) are described below.

Series [1] concerns BHK-21. Put plainly: Cytotoxicity against hamster BHK21 cells after 96 hrs by MTT assay. Particulars: Mesocricetus auratus, BHK-21, 96 h; call rule not given here. It is filed as functional, cell-based. The method, boiled down: (§1)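 Cells plated at 1.0 × 10⁴/well and grown 17 h, then exposed to compound diluted in complete medium (0.5% DMSO) for 96 h at 37 °C, 5% CO₂. MTT at 0.5 mg/mL added for 4 h, dye removed, formazan dissolved in isopropanol, absorbance read at 570 nm. IC50 taken from sigmoidal fits of triplicate dose–response curves.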
(Tetrazolium assays rely on reduction of a dye to a coloured formazan, in cell work by metabolically active cells.)

Series [2] relates to BHK-21. Put plainly: Cytotoxicity against hamster BHK21 cells expressing MRP1 after 96 hrs by MTT assay. It is filed as functional, cell-based. The settings on record: Mesocricetus auratus, BHK-21, 96 h. The method, boiled down: as §1
Series [3] deals with T1, Multidrug resistance-associated protein 1 (Homo sapiens, UniProt P33527). Description: Inhibition of MRP1 expressed in hamster BHK21 cells assessed as reduction of GSH efflux at 5 uM after up to 50 to 60 mins. It counts as cell-based. The settings on record: bhk-21, 5 µM. The method, boiled down: (§2)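 Cells from the MRP1-transfected BHK-21 line (kept under methotrexate) were seeded at 1.0 × 10⁵/well, grown 17 h, then given 5 µM compound (DMSO ≤0.5%) for 10–120 min. Cells were washed in cold PBS and lysed in 0.1% Triton X-100. Total glutathione was measured by DTNB/NADPH/GSH reductase recycling (A412 kinetic, 2 min) and normalized to Bradford protein. Residual GSH is expressed as % of untreated cells; time to 50% loss is reported; triplicates.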

The target in series [4] is T1, Multidrug resistance-associated protein 1. Put plainly: Inhibition of MRP1 expressed in hamster BHK21 cells assessed as reduction of GSH efflux at 5 uM after up to 120 mins. It is filed as cell-based. Particulars: bhk-21, 2 h. The method, boiled down: as §2

Broadly, the IC50 is the point on the concentration scale where inhibition reaches its midpoint.

T1 sequence (P33527 whole entry): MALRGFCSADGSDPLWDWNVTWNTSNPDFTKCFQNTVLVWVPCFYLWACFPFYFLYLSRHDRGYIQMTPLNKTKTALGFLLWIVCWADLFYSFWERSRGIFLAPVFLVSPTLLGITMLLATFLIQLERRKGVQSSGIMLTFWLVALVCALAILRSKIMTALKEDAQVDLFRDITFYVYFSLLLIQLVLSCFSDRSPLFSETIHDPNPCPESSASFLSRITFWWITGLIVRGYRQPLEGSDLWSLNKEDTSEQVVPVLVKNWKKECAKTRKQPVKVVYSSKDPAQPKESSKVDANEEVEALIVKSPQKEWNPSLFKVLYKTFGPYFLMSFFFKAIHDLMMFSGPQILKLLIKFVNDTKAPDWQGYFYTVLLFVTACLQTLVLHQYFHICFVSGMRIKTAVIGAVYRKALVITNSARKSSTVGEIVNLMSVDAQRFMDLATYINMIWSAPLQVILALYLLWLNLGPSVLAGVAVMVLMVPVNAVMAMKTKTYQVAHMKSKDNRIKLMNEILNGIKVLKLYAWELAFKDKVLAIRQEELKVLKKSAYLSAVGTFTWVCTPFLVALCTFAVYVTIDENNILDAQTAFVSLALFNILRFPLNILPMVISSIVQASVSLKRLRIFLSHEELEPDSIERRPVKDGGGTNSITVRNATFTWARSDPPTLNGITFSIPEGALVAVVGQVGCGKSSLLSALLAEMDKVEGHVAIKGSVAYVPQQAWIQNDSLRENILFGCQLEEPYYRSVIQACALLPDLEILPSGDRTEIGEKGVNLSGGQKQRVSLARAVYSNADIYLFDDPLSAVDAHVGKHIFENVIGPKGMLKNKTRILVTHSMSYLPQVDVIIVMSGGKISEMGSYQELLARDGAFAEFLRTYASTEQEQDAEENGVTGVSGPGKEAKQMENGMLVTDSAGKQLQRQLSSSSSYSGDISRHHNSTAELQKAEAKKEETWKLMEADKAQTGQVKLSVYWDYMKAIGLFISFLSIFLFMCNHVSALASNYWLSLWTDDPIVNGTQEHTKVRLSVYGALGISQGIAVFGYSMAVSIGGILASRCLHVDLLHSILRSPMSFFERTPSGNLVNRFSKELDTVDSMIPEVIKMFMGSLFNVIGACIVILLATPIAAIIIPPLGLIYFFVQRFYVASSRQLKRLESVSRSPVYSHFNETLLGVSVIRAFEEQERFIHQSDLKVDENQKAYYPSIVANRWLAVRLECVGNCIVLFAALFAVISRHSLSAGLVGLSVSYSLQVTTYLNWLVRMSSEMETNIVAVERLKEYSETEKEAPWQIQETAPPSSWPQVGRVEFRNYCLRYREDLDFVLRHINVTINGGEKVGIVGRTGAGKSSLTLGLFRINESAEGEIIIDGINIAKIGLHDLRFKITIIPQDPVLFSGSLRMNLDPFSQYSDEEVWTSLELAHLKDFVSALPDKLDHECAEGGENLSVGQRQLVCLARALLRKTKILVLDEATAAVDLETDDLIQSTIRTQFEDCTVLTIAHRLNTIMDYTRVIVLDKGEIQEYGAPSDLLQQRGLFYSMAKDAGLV

As to `COc1ccc(C(C#N)(CCCN(C)Cc2cc(I)c(O)c(I)c2)C(C)C)cc1OC` (configuration not stated), the half-inhibitory concentration (IC50) was 27.4 µM with BHK-21 [1] and 6.6 µM in the series on BHK-21 [2].

Consider `COc1ccc(C(C#N)(CCCN(C)CCCc2ccc(O)cc2)C(C)C)cc1OC` (configuration not stated), for which the IC50 in the series on BHK-21 [1] is ≥ 100 µM; in the series with BHK-21 [2] it was 20.9 µM. Moreover, the “inhibition (INH)” value in series [3] was “Not Active”.

On to `COc1ccc(C(C#N)(CCCN(C)CCCc2ccc(O)c(I)c2)C(C)C)cc1OC` (configuration not stated), for which the half-maximal inhibitory concentration (IC50) in the series with BHK-21 [1] was 9.4 µM; with BHK-21 [2], 9.3 µM.

Consider `COc1ccc(C(C#N)(CCCN(C)CCCc2cc(I)c(O)c(I)c2)C(C)C)cc1OC` (configuration not stated), for which the IC50 in the series with BHK-21 [1] stood at 33.1 µM; in the series on BHK-21 [2], 6 µM.

As to `COc1ccc(C(C#N)(CCCN(C)Cc2ccc(O)cc2)C(C)C)cc1OC` (configuration not stated), the IC50 with BHK-21 [1] was found to be 28.5 µM; in the series on BHK-21 [2], 6.6 µM. Moreover, the “inhibition (INH)” value in series [3] is given as “Not Active”.

Take `COc1ccc(C(C#N)(CCCN(C)Cc2ccc(O)c(I)c2)C(C)C)cc1OC` (configuration not stated): the IC50 was 14.1 µM in the series with BHK-21 [1] and 13 µM in the series on BHK-21 [2].

In the case of `COc1ccc(C(C#N)(CCCNCCc2ccc(O)cc2)C(C)C)cc1OC` (configuration not stated), the IC50 with BHK-21 [1] is ≥ 100 µM; in the series with BHK-21 [2], 38.1 µM.

For the compound `COc1ccc(C(C#N)(CCCNCCc2ccc(O)c(I)c2)C(C)C)cc1OC` (configuration not stated), the 50% inhibitory concentration (IC50) was 14.2 µM with BHK-21 [1] and 0.78 µM in the series with BHK-21 [2].

Consider `COc1ccc(C(C#N)(CCCNCCc2cc(I)c(O)c(I)c2)C(C)C)cc1OC` (configuration not stated), for which the figures for the IC50 in the series on BHK-21 [1] and in the series on BHK-21 [2] were 13.8 µM and 1.96 µM, respectively.

Turning to `COc1ccc(CCN(C)CCCC(C#N)(c2ccc(OC)c(OC)c2)C(C)C)cc1` (configuration not stated), the results for the IC50 in the series on BHK-21 [1] and with BHK-21 [2] were 33.6 µM and 17.2 µM, respectively. Moreover, the “inhibition (INH)” value in series [4] is on record as “Not Active”.

`COc1ccc(CCN(C)CCCC(C#N)(c2ccc(OC)c(OC)c2)C(C)C)cc1I` (configuration not stated): the IC50 worked out at 13 µM with BHK-21 [1] and 4.7 µM in the series on BHK-21 [2]. In series [4], the “inhibition (INH)” value was “Not Active”.

Turning to `COc1ccc(C(C#N)(CCCN(C)CCc2cc(I)c(OC)c(I)c2)C(C)C)cc1OC` (configuration not stated), the IC50 in the series with BHK-21 [1] was 8.9 µM; in the series on BHK-21 [2], 1.7 µM. Further, in series [4], the “inhibition (INH)” value is given as “Not Active”.

Regarding `COc1ccc(C(C#N)(CCCN(C)CCc2ccc(O)cc2)C(C)C)cc1OC` (configuration not stated), the IC50 in the series with BHK-21 [1] was determined as 55.9 µM; in the series on BHK-21 [2], 11.7 µM.

In the case of `COc1ccc(C(C#N)(CCCN(C)CCc2ccc(O)c(I)c2)C(C)C)cc1OC` (configuration not stated), the half-maximal inhibitory concentration (IC50) with BHK-21 [1] was 32.8 µM; in the series with BHK-21 [2] it was 8.6 µM.

Regarding `COc1ccc(C(C#N)(CCCN(C)CCc2cc(I)c(O)c(I)c2)C(C)C)cc1OC` (configuration not stated), the IC50 was 54.7 µM in the series on BHK-21 [1] and 1.1 µM in the series with BHK-21 [2].

Turning to `COc1ccc(CCN(C)CCCC(C#N)(c2ccc(OC)c(OC)c2)C(C)C)cc1OC` (configuration not stated) [VERAPAMIL], the values for the half-inhibitory concentration (IC50) with BHK-21 [1] and in the series with BHK-21 [2] were ≥ 100 µM and 10.6 µM, respectively.
